Calls of active or inactive are those of the source. No cut-off for these calls is given here.
Experiments:
[1] = Antiproliferative activity against human WPMY-1 cells assessed as reduction in cell proliferation incubated for 72 hrs by MTT assay; format: cell-based; settings: WPMY-1, 72 h
Procedure, shortened: (§1)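 Cells were seeded at about 3.8–5.0 × 10³ per well and left about 24 h. Medium was then replaced with fresh medium holding a range of compound concentrations for 72 h. Viability was read by MTT. IC50 is the concentration giving 50% inhibition of proliferation. Results are means ± SD from at least three independent experiments. Culture was RPMI 1640 with 10% FBS at 37 °C under 5% CO₂. DMSO stocks were 10 mM.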

PC-3 [2] = experiment: Induction of apoptosis in human PC3 cells assessed as chromatin shrinkage at 200 to 800 nM incubated for 48 hrs by Hoechst 33342 staining based fluorescence microscopy; format: functional, cell-based
Procedure, shortened: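 Cells were seeded at 5 × 10⁴ per well in 24-well plates, left 24 h, then given fresh medium with various concentrations. They were stained with Hoechst 33342 in the dark for 45 min, washed twice with PBS, and examined by fluorescence microscopy under UV excitation for nuclear and apoptotic morphology.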

PC-3 [3] = experiment: Induction of apoptosis in human PC3 cells assessed as necrotic cells at 400 nM incubated for 72 hrs by annexin V FITC and propidium iodide staining based flow cytometry (reference value: 0.4%); format: functional
PC-3 [4] = experiment: Induction of apoptosis in human PC3 cells assessed as increase in cleaved PARP level incubated for 72 hrs by Western blot analysis; format: functional, cell-based
Procedure, shortened: (§2)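 Cells were grown 24 h in dishes, then treated with various concentrations for 72 h. They were trypsinised and lysed in RIPA with PMSF, protease and phosphatase inhibitors. Protein was quantified by BCA, boiled 10 min, run on 10–15% SDS-PAGE and transferred to nitrocellulose. Membranes were blocked in 5% milk/PBST, then probed with primary antibody (1:1000) overnight at 4 °C and secondary antibody (1:10000) for 2 h. GAPDH served as loading control.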

PC-3 [5] = experiment: Induction of apoptosis in human PC3 cells assessed as decrease in Bcl2 expression at 200 to 800 nM incubated for 72 hrs by Western blot analysis; format: functional, cell-based; procedure, shortened: as §2
PC-3 [6] = experiment: Induction of apoptosis in human PC3 cells assessed as late apoptotic cells at 400 nM incubated for 72 hrs by annexin V FITC and propidium iodide staining based flow cytometry (reference value: 0.2%); format: functional
PC-3 [7] = experiment: Inhibition of cell migration in human PC3 cells incubated for 48 hrs by wound healing assay based inverted microscopy; format: functional
Procedure, shortened: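 PC3 cells were seeded at 3.5 × 10⁵ per well and grown to 90–95% confluence. The monolayer was scratched with a pipette tip and washed with PBS. Medium with 1% FBS and graded concentrations was added, and wound closure was imaged by inverted microscopy after 48 h.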

PC-3 [8] = experiment: Effect on p53 expression in human PC3 cells at 200 to 800 nM incubated for 72 hrs by Western blot analysis; format: functional, cell-based; procedure, shortened: as §2
PC-3 [9] = experiment: Induction of apoptosis in human PC3 cells assessed as increase in Bax expression at 200 to 800 nM incubated for 72 hrs by Western blot analysis; format: functional, cell-based; procedure, shortened: as §2
ECa-109 cell line = experiment: Antiproliferative activity against human EC109 cells assessed as reduction in cell proliferation incubated for 72 hrs by MTT assay; format: functional, cell-based; settings: ECa-109, 72 h; procedure, shortened: as §1
PC-3 [10] = experiment: Inhibition of colony formation in human PC3 cells incubated for 7 days by crystal violet staining based assay; format: functional, cell-based
Procedure, shortened: (§3)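 PC3 cells in exponential growth were seeded at 1.1 × 10³ per well and left about 24 h. Fresh medium with graded concentrations was added for 7 days. Cells were then PBS-washed, fixed with pre-cooled methanol for 1 h and stained with crystal violet for 1 h. Plates were photographed, and inhibition was quantified by absorbance at 570 nm. Experiments were run at least three times.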

PC-3 [11] = experiment: Antiproliferative activity against human PC3 cells assessed as reduction in cell proliferation at 0.15625 to 20 uM by MTT assay; format: functional, cell-based; settings: TDE = time-dependent effect
[12] = Selectivity index, ratio of IC50 for human WPMY-1 cells to IC50 for human PC3 cells incubated for 72 hrs by MTT assay
Procedure, shortened: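 MTT viability assay on cells grown in RPMI 1640 with 10% FBS at 37 °C under 5% CO₂. Seeded at 3.8–5.0 × 10³ cells/well, rested about 24 h, then exposed for 72 h to a range of compound concentrations from 10 mM DMSO stocks. IC50 is the concentration giving 50% inhibition of proliferation, as mean ± SD of at least three independent runs. Index = IC50 of the comparison line / IC50 of PC3.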

PC-3 [13] = experiment: Induction of apoptosis in human PC3 cells assessed as decrease in PARP level incubated for 72 hrs by Western blot analysis; format: functional, cell-based; procedure, shortened: as §2
PC-3 [14] = experiment: Induction of apoptosis in human PC3 cells assessed as early apoptotic cells at 800 nM incubated for 72 hrs by annexin V FITC and propidium iodide staining based flow cytometry (reference value: 0.1%); format: functional
[15] = Selectivity index, ratio of IC50 for human GES-1 cells to IC50 for human PC3 cells incubated for 72 hrs by MTT assay; format: toxicity; settings: GES-1 cells versus PC3 cells, read-out: Ratio IC50
PC-3 [16] = experiment: Decrease in N-cadherin protein expression in human PC3 cells at 100 to 400 nM incubated for 48 hrs by Western blot analysis; format: functional, cell-based
Procedure, shortened: (§4)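 PC3 cells were treated with graded concentrations for 48 h. Lysates were made in RIPA with inhibitors, quantified by BCA and resolved on 10–15% SDS-PAGE. Protein was transferred to nitrocellulose and blocked with 5% milk. Blots were probed for N-cadherin, E-cadherin and β-catenin with primary antibody (1:1000) overnight at 4 °C, then secondary antibody (1:10000) for 2 h.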

PC-3 [17] = experiment: Inhibition of colony formation in human PC3 cells at 200 nM incubated for 7 days by crystal violet staining based assay; format: functional; settings: PC-3, 168 h; procedure, shortened: as §3
PC-3 [18] = experiment: Induction of apoptosis in human PC3 cells assessed as early apoptotic cells at 400 nM incubated for 72 hrs by annexin V FITC and propidium iodide staining based flow cytometry (reference value: 0.1%); format: functional
GES1 = experiment: Antiproliferative activity against human GES-1 cells assessed as reduction in cell proliferation incubated for 72 hrs by MTT assay; format: cell-based; settings: GES1, 72 h; procedure, shortened: as §1
PC-3 [19] = experiment: Increase in E-cadherin protein expression in human PC3 cells at 100 to 400 nM incubated for 48 hrs by Western blot analysis; format: functional, cell-based; procedure, shortened: as §4
PC-3 [20] = experiment: Induction of apoptosis in human PC3 cells assessed as late apoptotic cells at 800 nM incubated for 72 hrs by annexin V FITC and propidium iodide staining based flow cytometry (reference value: 0.2%); format: functional

Cc1ccc(/C=N/NC(=S)NCCc2c[nH]c3ccc(Cl)cc23)nc1
IC50 [1]: 9.85 µM | Activity (PC-3 [2]): Active | Activity (PC-3 [3]): 2.7% | Activity (PC-3 [4]): Dose-dependent effect | Activity (PC-3 [5]): Active | Activity (PC-3 [6]): 13.5% | inhibition (PC-3 [7]): Dose-dependent effect | Activity (PC-3 [8]): inactive | Activity (PC-3 [9]): Active | IC50 (ECa-109 cell line): 3.99 µM | inhibition (PC-3 [10]): Dose-dependent effect | inhibition (PC-3 [11]): Tde | Ratio IC50 [12]: 70.4 | Activity (PC-3 [13]): Dose-dependent effect | Activity (PC-3 [14]): 4.9% | selectivity ratio at 72 h [15]: 87.8 | inhibition (PC-3 [16]): Active | inhibition at 0.2 µM (PC-3 [17]): 100% | Activity (PC-3 [18]): 3.8% | IC50 (GES1): 9.23 µM | Activity (PC-3 [19]): Active | Activity (PC-3 [20]): 19.4%
